From ChEMBL document CHEMBL1909630, “Azaxanthene based selective glucocorticoid receptor modulators: design, synthesis, and pharmacological evaluation of (S)-4-(5-(1-((1,3,4-thiadiazol-2-yl)amino)-2-methyl-1-oxopropan-2-yl)-5H-chromeno[2,3-b]pyridin-2-yl)-2-fluoro-N,N-dimethylbenzamide (BMS-776532) and its methylene homologue …” (J Med Chem, 2011)

What was measured:
Glucocorticoid receptor [1] = biological target: T1, Glucocorticoid receptor (Homo sapiens, UniProt P04150); test: Transactivation activity at GR-alpha in human NP1 Hela cells assessed as induction of GAL4-DBD after 20 hrs by luciferase reporter gene assay; assay type: cell-based
T1 sequence (P04150 whole entry): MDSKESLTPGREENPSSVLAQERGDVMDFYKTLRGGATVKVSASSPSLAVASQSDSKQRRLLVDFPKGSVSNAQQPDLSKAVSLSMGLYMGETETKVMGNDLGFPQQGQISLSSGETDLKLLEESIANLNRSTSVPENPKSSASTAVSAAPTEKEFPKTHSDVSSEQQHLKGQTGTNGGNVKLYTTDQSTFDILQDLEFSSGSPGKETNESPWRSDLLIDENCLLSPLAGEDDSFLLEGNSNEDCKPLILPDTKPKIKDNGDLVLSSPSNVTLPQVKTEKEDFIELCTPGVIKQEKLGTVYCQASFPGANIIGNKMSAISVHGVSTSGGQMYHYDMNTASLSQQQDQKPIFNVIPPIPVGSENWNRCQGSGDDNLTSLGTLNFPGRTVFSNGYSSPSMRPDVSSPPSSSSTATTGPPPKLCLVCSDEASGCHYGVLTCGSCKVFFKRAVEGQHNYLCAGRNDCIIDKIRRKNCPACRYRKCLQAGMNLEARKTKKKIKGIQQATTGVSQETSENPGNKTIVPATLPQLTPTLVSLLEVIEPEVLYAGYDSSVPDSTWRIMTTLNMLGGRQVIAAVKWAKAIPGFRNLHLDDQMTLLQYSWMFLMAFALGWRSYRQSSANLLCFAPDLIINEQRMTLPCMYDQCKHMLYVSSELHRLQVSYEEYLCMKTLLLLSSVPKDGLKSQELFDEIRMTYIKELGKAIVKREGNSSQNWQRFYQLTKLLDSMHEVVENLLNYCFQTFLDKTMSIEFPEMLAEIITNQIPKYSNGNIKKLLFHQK

Glucocorticoid receptor [2] = biological target: T1, Glucocorticoid receptor; test: Transrepression activity at glucocorticoid receptor alpha in phorbol myristate acetate-stimulated human A549 cells assessed as inhibition of AP1 response element by luciferase reporter gene assay; assay type: cell-based
Blood [3] = test: Antiinflammatory activity in human whole blood assessed as inhibition of IL-1beta-induced IL-8 production after overnight incubation by ELISA relative to Dexamethasone; assay type: functional
In short: (§1)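 Whole blood from two donors per experiment was collected into ACD-A. Compounds were added and the blood was incubated about 20 h at 37 °C under 5% CO2. Blood was then stimulated for 5 h with LPS (final 100 ng/mL, for TNFα) or IL-1β (final 10 ng/mL, for IL-8). Plasma TNFα or IL-8 was measured by ELISA. Efficacy was expressed as % of dexamethasone, and values are means of at least two experiments.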

Rattus norvegicus = test: Antiinflammatory activity in po dosed Freund's complete adjuvant-induced Lewis rat arthritis model assessed as reduction in progression of arthritis; assay type: functional, organism-based
In short: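 Male Lewis rats were inoculated with Mycobacterium butyricum in incomplete Freund's adjuvant. Oral dosing was daily and preventative, running from day 0 to day 21. Onset and progression of arthritis were followed, and ED50 was estimated from the dose response.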

Blood [4] = test: Antiinflammatory activity in human whole blood assessed as inhibition of LPS-induced TNFalpha production after overnight incubation by ELISA relative to Dexamethasone; assay type: functional; in short: as §1
Blood [5] = test: Antiinflammatory activity in human whole blood assessed as inhibition of TNF-alpha-induced IL-8 production after overnight incubation by ELISA; assay type: functional, tissue-based
Glucocorticoid receptor [6] = biological target: T1, Glucocorticoid receptor; test: Transrepression activity at glucocorticoid receptor alpha in IL-1beta-stimulated human A549 cells assessed as inhibition of NFkappaB-dependent E-selectin transcription by luciferase reporter gene assay; assay type: cell-based
Estrogen receptor = biological target: T2, Estrogen receptor (Homo sapiens, UniProt P03372); test: Displacement of fluorescently labeled ligand from ERalpha receptor by fluorescence polarization assay
T2 sequence (P03372 whole entry): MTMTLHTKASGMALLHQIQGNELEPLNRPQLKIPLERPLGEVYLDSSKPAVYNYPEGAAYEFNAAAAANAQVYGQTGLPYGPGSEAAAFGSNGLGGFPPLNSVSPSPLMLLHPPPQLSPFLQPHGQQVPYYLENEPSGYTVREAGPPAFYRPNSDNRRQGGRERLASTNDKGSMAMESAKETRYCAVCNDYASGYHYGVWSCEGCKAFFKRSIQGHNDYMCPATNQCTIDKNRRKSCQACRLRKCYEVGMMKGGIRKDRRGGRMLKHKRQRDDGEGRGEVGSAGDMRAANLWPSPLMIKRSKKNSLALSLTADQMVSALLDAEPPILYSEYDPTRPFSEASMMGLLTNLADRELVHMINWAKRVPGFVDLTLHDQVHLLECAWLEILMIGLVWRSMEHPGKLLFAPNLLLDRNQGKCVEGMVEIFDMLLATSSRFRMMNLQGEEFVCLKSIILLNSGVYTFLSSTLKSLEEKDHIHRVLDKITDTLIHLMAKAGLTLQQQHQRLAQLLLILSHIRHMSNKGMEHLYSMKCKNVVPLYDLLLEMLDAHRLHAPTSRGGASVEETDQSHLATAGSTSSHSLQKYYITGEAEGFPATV
In short: (§2)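 Binding was measured by fluorescence polarization competition between compound and a fluorescent ligand for full-length receptor or ligand-binding domain. Values are means of at least two experiments.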

Androgen receptor = biological target: T3, Androgen receptor (Homo sapiens, UniProt P10275); test: Displacement of fluorescently labeled ligand from androgen receptor by fluorescence polarization assay; in short: as §2
T3 sequence (P10275 whole entry): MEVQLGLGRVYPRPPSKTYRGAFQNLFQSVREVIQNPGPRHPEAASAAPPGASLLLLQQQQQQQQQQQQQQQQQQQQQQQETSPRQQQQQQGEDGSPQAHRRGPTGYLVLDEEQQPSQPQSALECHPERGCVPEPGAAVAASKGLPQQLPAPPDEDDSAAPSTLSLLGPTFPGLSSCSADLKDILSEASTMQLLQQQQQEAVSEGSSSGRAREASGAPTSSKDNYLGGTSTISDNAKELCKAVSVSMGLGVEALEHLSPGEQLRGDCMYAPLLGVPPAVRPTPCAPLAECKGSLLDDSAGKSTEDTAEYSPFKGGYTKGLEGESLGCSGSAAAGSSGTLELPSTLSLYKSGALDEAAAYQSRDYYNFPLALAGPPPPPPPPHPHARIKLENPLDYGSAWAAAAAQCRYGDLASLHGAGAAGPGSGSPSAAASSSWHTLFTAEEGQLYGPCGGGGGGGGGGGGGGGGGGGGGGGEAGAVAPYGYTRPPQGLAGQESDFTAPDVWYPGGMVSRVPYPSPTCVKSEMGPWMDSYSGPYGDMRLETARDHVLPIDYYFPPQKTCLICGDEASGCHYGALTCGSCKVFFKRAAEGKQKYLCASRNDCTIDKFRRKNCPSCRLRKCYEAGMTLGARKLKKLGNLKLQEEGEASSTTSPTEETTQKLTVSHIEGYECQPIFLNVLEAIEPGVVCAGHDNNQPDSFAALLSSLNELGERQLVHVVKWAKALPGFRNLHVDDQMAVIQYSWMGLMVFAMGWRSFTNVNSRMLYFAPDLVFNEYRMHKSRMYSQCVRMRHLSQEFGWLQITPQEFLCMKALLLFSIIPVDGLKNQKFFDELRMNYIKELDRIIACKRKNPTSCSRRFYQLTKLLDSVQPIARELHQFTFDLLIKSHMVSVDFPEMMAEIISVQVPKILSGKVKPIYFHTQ

| EC50 (Glucocorticoid receptor [1]) [nM] | EC50 (Glucocorticoid receptor [2]) [nM] | EC50 (Blood [5]) [nM] | EC50 (Glucocorticoid receptor [6]) [nM] | Ki (Estrogen receptor) [µM] | Ki (Androgen receptor) [µM] | Structure (SMILES) | Imax (Blood [3]) [%] | Activity (Rattus norvegicus) | Imax (Blood [4]) [%] |
| --- | --- | --- | --- | --- | --- | --- | --- | --- | --- |
| 98.5 | 17.7 | 532 | 6.89 | > 75 | > 5 | CCN(C)C(=O)c1ccc(-c2ccc3c(n2)Oc2ccccc2[C@@H]3C(C)(C)C(=O)Nc2nncs2)cc1F | 88 | Dose-dependent effect | 91 |
| 242 | 33.2 | 1470 | 33.8 | > 75 | > 5 | CN(C)C(=O)c1ccc(-c2ccc3c(n2)Oc2ccccc2[C@H]3C(C)(C)C(=O)Nc2nncs2)cc1F | 70 | Dose-dependent effect | 83 |
